Results: ChEMBL document CHEMBL4196175, “First SAR Study for Overriding NRAS Mutant Driven Acute Myeloid Leukemia” (J Med Chem, 2018)
Active and inactive are the calls of the source. No cut-off for these calls is given here.

How the values were obtained:
[1] = target: Activated CDC42 kinase 1 (Mus musculus) (UniProt O54967); test: Inhibition of ACK1 in mouse BA/F3 cells harboring NRAS-G12D mutant assessed as reduction in P70S6K1 phosphorylation at Thr421/Ser424 at 1 uM after 2 hrs by Western blot analysis; format: cell-based
Procedure, shortened: (§1)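 Ba/F3-NRAS-G12D or OCI-AML3 cells exposed 2 h to compounds (1 µM, or a dose series in OCI-AML3); phospho-p70S6K1, phospho-AKT S473, phospho-JNK and phospho-p38 assessed by western blot, actin as loading control.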

[2] = Metabolic stability in dog liver microsomes assessed as compound remaining at 1 uM after 30 mins; format: ADME, Canis lupus familiaris, microsome; settings: read-out: Stability
CYP3A4 = CYP3A4 (Homo sapiens, UniProt P08684); test: Inhibition of CYP3A4 (unknown origin) assessed as activity remaining at 10 uM relative to control; format: ADME; settings: read-out: Activity
[3] = target: T1, Mitogen-activated protein kinase kinase kinase kinase 2 (Homo sapiens) (UniProt Q12851); test: Inhibition of GCK in human OCI-AML3 cells harboring NRAS Q61L mutant assessed as reduction in p38 phosphorylation at Thr180/Tyr182 at 1 uM after 2 hrs by Western blot analysis; format: cell-based; procedure, shortened: as §1
T1 sequence (whole entry): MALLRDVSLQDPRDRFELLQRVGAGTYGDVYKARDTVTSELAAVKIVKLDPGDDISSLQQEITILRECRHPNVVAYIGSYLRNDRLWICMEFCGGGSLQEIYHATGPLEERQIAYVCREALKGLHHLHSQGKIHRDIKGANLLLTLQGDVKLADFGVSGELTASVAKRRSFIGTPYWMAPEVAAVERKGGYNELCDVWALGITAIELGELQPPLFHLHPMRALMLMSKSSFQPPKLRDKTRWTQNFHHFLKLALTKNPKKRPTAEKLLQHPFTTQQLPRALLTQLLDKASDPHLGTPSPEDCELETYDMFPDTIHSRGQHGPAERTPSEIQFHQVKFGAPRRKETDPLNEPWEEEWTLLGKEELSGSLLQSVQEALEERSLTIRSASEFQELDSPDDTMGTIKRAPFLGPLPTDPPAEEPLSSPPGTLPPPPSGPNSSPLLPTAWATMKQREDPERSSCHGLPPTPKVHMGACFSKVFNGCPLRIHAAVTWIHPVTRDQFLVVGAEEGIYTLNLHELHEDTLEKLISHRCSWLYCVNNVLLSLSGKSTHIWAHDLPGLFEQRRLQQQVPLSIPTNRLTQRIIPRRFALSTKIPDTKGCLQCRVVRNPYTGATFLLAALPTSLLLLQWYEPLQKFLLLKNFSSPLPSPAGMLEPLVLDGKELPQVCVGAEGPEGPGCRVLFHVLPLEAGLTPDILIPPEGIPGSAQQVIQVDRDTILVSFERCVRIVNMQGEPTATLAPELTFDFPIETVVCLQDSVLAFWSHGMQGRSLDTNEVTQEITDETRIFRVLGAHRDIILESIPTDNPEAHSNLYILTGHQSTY

CYP1A2 = target: T2, CYP1A2 (Homo sapiens, UniProt P05177); test: Inhibition of CYP1A2 (unknown origin) assessed as activity remaining at 10 uM relative to control; format: ADME; settings: read-out: Activity
T2 sequence (P05177 whole entry): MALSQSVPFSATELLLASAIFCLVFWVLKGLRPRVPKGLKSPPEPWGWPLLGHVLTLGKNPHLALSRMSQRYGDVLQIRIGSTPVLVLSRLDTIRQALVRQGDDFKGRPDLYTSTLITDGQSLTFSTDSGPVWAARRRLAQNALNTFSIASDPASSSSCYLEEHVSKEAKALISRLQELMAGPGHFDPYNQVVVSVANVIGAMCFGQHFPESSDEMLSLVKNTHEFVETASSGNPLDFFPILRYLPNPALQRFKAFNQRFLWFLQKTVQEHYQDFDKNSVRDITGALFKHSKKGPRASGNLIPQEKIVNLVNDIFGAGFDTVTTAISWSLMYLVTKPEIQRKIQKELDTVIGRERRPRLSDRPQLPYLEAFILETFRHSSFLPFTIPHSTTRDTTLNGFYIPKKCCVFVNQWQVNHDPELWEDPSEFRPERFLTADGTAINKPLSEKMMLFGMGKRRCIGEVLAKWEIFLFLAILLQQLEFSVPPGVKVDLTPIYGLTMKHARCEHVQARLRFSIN

[4] = target: T3, Mitogen-activated protein kinase kinase kinase kinase 2 (Mus musculus) (UniProt Q61161); test: Inhibition of GCK in mouse BA/F3 cells harboring NRAS-G12D mutant assessed as reduction in JNK phosphorylation at T183/Y185 at 1 uM after 2 hrs by Western blot analysis; format: cell-based; procedure, shortened: as §1
T3 sequence (whole entry): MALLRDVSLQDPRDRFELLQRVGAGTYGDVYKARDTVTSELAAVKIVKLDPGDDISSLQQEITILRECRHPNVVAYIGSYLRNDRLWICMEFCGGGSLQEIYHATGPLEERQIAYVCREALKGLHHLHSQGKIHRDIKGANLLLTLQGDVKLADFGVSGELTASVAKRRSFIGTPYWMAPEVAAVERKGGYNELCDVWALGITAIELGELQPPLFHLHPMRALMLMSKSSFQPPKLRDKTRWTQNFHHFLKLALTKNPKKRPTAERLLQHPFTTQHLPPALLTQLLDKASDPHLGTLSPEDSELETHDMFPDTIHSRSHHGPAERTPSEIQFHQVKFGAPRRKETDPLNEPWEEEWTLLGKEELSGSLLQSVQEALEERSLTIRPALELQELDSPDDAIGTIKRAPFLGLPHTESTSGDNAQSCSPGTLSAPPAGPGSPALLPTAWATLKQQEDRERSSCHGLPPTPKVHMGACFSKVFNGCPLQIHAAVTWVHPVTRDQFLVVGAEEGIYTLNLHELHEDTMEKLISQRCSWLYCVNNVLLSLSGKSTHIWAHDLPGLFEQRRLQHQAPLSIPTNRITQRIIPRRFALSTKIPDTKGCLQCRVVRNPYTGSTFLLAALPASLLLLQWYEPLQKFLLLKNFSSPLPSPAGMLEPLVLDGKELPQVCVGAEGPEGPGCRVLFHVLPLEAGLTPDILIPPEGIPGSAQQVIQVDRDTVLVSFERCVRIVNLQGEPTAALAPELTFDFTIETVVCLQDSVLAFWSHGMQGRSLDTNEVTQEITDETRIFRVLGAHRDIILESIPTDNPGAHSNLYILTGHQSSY

Activated CDC42 kinase 1 [5] = target: T4, Activated CDC42 kinase 1 (Homo sapiens, UniProt Q07912); test: Inhibition of ACK1 in human OCI-AML3 cells harboring NRAS Q61L mutant assessed as reduction in P70S6K1 phosphorylation at Thr421/Ser424 at 1 uM after 2 hrs by Western blot analysis; format: cell-based; procedure, shortened: as §1
Activated CDC42 kinase 1 [6] = target: T4, Activated CDC42 kinase 1; test: Inhibition of ACK1 in human OCI-AML3 cells harboring NRAS Q61L mutant assessed as reduction in AKT phosphorylation at S473 at 1 uM after 2 hrs by Western blot analysis; format: cell-based; procedure, shortened: as §1

T4 sequence (Q07912 whole entry, looked up): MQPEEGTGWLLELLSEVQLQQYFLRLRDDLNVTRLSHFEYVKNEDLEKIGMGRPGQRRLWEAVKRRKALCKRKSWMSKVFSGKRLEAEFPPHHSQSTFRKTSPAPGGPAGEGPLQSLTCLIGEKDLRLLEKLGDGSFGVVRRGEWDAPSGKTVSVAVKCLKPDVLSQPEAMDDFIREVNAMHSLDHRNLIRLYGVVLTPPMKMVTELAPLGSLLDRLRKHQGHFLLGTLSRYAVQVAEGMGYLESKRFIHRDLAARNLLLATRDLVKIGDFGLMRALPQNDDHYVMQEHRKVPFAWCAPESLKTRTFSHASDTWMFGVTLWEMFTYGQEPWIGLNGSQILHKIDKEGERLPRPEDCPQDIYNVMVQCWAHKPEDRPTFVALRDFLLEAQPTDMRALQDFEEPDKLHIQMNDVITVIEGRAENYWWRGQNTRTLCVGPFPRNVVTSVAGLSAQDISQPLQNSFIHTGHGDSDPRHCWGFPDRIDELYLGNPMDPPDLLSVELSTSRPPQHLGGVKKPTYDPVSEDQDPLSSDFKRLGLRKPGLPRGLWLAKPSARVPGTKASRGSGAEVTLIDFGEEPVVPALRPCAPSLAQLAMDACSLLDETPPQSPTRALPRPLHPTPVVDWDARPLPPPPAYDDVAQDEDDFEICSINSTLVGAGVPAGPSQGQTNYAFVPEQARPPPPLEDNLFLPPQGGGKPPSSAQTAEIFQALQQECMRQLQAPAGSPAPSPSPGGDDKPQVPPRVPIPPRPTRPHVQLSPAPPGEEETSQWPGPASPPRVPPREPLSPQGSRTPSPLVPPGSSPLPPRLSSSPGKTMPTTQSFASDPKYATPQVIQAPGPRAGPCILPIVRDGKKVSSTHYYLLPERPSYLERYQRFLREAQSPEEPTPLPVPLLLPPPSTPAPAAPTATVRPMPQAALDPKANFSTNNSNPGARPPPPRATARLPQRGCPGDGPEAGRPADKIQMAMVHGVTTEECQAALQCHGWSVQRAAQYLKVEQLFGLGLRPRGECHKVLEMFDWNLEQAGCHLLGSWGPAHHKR
Chain of CYP3A4 (P08684 whole entry): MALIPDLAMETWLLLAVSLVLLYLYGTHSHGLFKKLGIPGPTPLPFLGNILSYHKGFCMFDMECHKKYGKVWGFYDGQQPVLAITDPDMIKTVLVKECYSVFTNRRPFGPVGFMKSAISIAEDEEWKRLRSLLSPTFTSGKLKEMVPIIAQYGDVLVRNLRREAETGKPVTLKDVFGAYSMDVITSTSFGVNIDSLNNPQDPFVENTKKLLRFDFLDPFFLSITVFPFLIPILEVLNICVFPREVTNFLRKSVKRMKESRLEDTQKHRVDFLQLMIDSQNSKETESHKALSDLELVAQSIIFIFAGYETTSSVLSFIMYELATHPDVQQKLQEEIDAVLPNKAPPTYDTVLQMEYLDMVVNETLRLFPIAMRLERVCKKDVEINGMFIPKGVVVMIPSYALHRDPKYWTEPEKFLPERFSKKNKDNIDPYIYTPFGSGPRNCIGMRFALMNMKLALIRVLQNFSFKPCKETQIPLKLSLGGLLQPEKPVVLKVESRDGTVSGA
Chain of Activated CDC42 kinase 1 (Mus musculus) (O54967 whole entry): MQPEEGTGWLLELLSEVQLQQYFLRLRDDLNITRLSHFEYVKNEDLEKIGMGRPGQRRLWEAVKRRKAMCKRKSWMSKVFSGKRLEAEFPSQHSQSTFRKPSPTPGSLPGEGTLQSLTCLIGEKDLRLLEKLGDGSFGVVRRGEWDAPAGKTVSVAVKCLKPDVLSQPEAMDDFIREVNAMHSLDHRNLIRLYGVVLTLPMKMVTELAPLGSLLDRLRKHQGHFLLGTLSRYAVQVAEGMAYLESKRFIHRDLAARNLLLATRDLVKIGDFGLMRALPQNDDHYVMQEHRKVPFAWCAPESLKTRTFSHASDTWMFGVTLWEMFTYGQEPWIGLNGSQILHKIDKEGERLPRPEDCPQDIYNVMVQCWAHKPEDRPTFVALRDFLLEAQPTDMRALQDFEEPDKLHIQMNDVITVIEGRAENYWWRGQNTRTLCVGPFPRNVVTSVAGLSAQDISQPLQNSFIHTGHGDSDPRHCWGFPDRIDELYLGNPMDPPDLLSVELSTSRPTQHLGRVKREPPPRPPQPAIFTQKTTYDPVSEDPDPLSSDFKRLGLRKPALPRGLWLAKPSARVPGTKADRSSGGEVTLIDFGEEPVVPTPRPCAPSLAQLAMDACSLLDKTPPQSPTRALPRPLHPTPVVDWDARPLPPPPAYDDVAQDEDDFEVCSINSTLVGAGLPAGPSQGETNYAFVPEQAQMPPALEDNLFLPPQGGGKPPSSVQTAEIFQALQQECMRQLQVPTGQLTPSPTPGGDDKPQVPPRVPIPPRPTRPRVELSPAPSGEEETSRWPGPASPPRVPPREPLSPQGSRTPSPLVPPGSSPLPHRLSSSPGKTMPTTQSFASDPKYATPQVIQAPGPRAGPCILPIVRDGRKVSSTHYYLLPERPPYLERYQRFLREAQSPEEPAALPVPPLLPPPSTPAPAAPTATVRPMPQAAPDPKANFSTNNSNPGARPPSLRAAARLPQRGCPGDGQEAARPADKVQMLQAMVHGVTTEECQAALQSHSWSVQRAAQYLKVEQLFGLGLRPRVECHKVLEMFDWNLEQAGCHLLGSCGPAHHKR

reduction in P70S6K1 phosphorylation (active/inactive) [1] | remaining at 0.5 h, 1 µM [2] [%] | activity at 10 µM (CYP3A4) [%] | inhibition [3] | activity at 10 µM (CYP1A2) [%] | reduction in JNK phosphorylation (active/inactive call) [4] | inhibition (Activated CDC42 kinase 1 [5]) | reduction in AKT S473 phosphorylation (qualitative) (Activated CDC42 kinase 1 [6]) | SMILES
Active | 69.9 | > 100 | Active | 88.2 | Active | Active | Active | Cc1cc(Nc2ncc3c(n2)N(C)C(=O)N(c2cc(NC(=O)c4cccc(C(F)(F)F)c4)ccc2C)C3)n(C)n1
Active | 43.1 | 21.6 | Active | 67.5 | Active | Active | Active | Cc1ccc(Nc2ncc3c(n2)N(C)C(=O)N(c2cc(NC(=O)c4ccc(CN5CCC(N(C)C)C5)c(C(F)(F)F)c4)ccc2C)C3)cn1 (stereo not given)
Active | 23.3 | 94.2 | Active | 81.8 | Active | Active | Active | CCN1CCN(C(=O)c2ccc(Nc3ncc4c(n3)N(C)C(=O)N(c3cc(NC(=O)c5cccc(C(F)(F)F)c5)ccc3C)C4)cn2)CC1
– | 38 | 88.5 | – | 87.2 | – | – | – | CC(=O)N1CCN(c2ccc(Nc3ncc4c(n3)N(C)C(=O)N(c3cc(NC(=O)c5cccc(C(F)(F)F)c5)ccc3C)C4)cn2)CC1

SMILES | reduction in P70S6K1 phosphorylation (active/inactive) [1] | remaining at 0.5 h, 1 µM [2] [%] | activity at 10 µM (CYP3A4) [%] | inhibition [3] | activity at 10 µM (CYP1A2) [%] | reduction in JNK phosphorylation (active/inactive call) [4] | inhibition (Activated CDC42 kinase 1 [5]) | reduction in AKT S473 phosphorylation (qualitative) (Activated CDC42 kinase 1 [6])
Cc1ccc(NC(=O)c2cccc(C(F)(F)F)c2)cc1N1Cc2cnc(N)nc2N(C)C1=O | Active | 67.9 | > 100 | Active | 89.2 | Active | Active | Active
